Calls of active or inactive are those of the source. No cut-off for these calls is given here.
Assays:
[1] = Antiproliferative activity against human MCF7 cells after 48 hrs by MTT assay; type: functional, cell-based; settings: MCF7, 48 h
Summary of the method: (§1)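 Cells kept in RPMI-1640 with 10% heat-inactivated FBS, 37°C, 5% CO2. 10^4 cells/well seeded, compounds (dissolved in DMSO or PBS, diluted in medium) added after 4 h at final 200, 150, 100, 50 and 10 μM for 48 h. MTT then 4 h, formazan dissolved in DMSO, OD 570 nm. Growth inhibition vs medium control; IC50 from inhibition ratios; three independent experiments in triplicate.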

[2] = Antiproliferative activity against human K562 cells after 48 hrs by MTT assay; type: functional, cell-based; settings: K562, 48 h; summary of the method: as §1
[3] = Antiproliferative activity against human HeLa cells after 48 hrs by MTT assay; type: functional, cell-based; summary of the method: as §1
[4] = target: DNA topoisomerase 2-alpha (Homo sapiens) (UniProt P11388); assay: Inhibition of human topoisomerase-2 alpha-mediated kinetoplast DNA decatenation at 3.15 to 200 uM after 15 mins by ethidium bromide staining based agarose gel electrophoresis
Summary of the method: (§2)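 Human topo IIα (0.5 units) with 20 µg/mL kDNA in 50 mM Tris-HCl pH 8.0, 0.5 mM DTT, 10 mM MgCl2, 2 mM ATP. Compounds at 3.15, 12.5, 50 and 200 µM, 15 min at 37°C; stopped with SDS/glycerol. Products run on 1% agarose, 50 V, 50 min, ethidium bromide-stained, viewed under UV. Controls without enzyme and without inhibitor; etoposide reference.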

[5] = Anti-metastatic activity against H22 cells xenografted in Balb/c mouse assessed as lung weight at 10 mg/kg/day, ig administered 6 days per week for two consecutive weeks measured on day 12 post last dose (reference value: 0.287 +/- 0.117 g); type: functional
[6] = Anti-metastatic activity against H22 cells xenografted in Balb/c mouse assessed as inhibition of metastasized nodes on lung surface at 10 mg/kg/day, ig administered 6 days per week for two consecutive weeks measured on day 13 post dose by microscopic method relative to control; type: functional; settings: po
Summary of the method: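 BALB/c mice (18~22 g, both sexes) injected via tail vein with 6 × 10^6 H22 ascites cells. After 24 h, randomized into groups of 10. Compounds given intragastrically at 10 mg/kg in 0.5% CMC-Na (2 mg/ml), vehicle to controls. Lung-surface metastatic nodes counted under microscope; inhibition rate from mean node counts vs vehicle group.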

[7] = test system: Mus musculus; assay: Toxicity in Balb/c mouse xenografted with […] cells assessed as body weight at 10 mg/kg/day, ig administered 6 days per week for two consecutive weeks (reference value: 20.17 +/- 3.66 g); type: organism-based; settings: in vivo, po, 144 h
[8] = target: DNA topoisomerase 2-alpha (Homo sapiens) (UniProt P11388); assay: Inhibition of human topoisomerase-2 alpha-mediated kinetoplast DNA decatenation at 3.15 to 200 uM after 15 mins by ethidium bromide staining based agarose gel electrophoresis relative to etoposide; summary of the method: as §2
[9] = test system: Mus musculus; assay: Toxicity in Balb/c mouse xenografted with […] cells assessed as mouse survival at 10 mg/kg/day, ig administered 6 days per week for two consecutive weeks; type: organism-based; settings: in vivo, po, 144 h
Summary of the method: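 H22 hepatocarcinoma ascites from BALB/c donor mice was diluted 1:4 in saline (3 × 10^7 cells/ml), and 0.2 mL (6 × 10^6 cells) was injected via tail vein into BALB/c mice weighing 18~22 g. After 24 h, mice were weighed and randomised into 7 groups of 10, half of each sex. Compound was given intragastrically at 2 mg/ml in 0.5% CMC-Na, with vehicle controls. Surviving animals were counted against the original number per group.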

[10] = Antiproliferative activity against human NCI60 cells after 48 hrs by SRB assay; type: functional, cell-based; settings: NCI60, 48 h
[11] = target: DNA topoisomerase 2-alpha (Homo sapiens) (UniProt P11388); assay: Inhibition of human topoisomerase-2 alpha-mediated kinetoplast DNA decatenation after 15 mins by ethidium bromide staining based agarose gel electrophoresis; summary of the method: as §2

Sequence of DNA topoisomerase 2-alpha (Homo sapiens) (P11388 whole entry): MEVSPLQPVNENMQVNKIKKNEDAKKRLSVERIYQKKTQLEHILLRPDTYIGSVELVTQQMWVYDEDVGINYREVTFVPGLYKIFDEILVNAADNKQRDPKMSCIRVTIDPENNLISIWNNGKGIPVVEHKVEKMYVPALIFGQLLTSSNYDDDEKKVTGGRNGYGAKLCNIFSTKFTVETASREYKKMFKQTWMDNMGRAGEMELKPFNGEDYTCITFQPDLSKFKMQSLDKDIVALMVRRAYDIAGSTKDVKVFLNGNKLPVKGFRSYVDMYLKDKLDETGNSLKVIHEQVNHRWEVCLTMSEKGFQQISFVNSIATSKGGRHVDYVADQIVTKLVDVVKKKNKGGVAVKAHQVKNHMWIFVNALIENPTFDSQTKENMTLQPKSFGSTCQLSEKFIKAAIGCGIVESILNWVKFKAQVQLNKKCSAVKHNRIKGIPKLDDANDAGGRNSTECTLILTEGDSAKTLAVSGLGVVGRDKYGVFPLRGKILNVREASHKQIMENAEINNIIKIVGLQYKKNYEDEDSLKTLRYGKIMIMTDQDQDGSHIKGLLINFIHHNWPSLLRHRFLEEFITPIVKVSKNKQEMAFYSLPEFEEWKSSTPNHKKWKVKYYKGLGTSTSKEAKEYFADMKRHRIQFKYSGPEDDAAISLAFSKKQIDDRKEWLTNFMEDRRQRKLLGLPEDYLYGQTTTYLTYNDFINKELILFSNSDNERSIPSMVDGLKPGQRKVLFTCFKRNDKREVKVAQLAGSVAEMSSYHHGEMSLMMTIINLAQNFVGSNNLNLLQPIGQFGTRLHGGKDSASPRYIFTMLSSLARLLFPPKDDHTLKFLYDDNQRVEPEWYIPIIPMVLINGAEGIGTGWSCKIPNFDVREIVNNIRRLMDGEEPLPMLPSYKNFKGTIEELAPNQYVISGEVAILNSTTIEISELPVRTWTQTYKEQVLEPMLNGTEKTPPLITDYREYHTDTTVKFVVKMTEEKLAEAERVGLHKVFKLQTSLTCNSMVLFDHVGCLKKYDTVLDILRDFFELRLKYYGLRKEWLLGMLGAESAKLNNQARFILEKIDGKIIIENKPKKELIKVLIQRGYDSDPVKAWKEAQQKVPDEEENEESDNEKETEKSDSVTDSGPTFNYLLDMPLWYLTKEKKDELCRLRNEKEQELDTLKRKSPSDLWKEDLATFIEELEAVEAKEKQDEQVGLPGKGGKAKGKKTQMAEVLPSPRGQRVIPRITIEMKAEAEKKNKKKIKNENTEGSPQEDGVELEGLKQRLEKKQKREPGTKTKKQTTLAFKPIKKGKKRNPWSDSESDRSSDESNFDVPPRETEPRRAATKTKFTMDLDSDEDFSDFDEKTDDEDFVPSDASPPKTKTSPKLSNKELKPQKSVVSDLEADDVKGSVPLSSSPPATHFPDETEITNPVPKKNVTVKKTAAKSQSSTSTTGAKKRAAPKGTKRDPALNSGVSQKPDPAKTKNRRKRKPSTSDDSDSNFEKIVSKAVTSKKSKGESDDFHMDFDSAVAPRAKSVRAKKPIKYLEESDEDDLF

## CC[C@@H](C)[C@H](NC(=O)c1ccc(Oc2nc3ccccc3nc2C)cc1)C(=O)O
[1]
  IC50: 35.7 µM
[2]
  IC50: 30.5 µM
[3]
  IC50: 33.2 µM

## Cc1nc2ccccc2nc1Oc1ccc(C(=O)N[C@@H](C)C(=O)O)cc1
[1]
  IC50: 25.6 µM
[2]
  IC50: 28.1 µM
[3]
  IC50: 22.3 µM

## COc1cc([C@@H]2c3cc4c(cc3[C@@H](O[C@@H]3O[C@@H]5CO[C@@H](C)O[C@H]5[C@H](O)[C@H]3O)[C@H]3COC(=O)[C@H]23)OCO4)cc(OC)c1O
[4]
  inhibition: Active

## CCCCCCCCCCCCNc1nc2ccccc2nc1Oc1ccc(C(=O)N[C@@H](Cc2ccccc2)C(=O)O)cc1
[1]
  IC50: 6.79 µM
[2]
  IC50: 7.37 µM
[3]
  IC50: 9.19 µM
[5]
  Activity: 0.197 g
[6]
  inhibition in vivo at 10 mg/kg/day: 33.7%
[7]
  Activity: 20.85 g
[4]
  inhibition: Active
[8]
  fold change (FC): 4

## CC[C@@H](C)[C@H](NC(=O)c1ccc(Oc2nc3ccccc3nc2C)cc1)C(=O)OC
[1]
  IC50: 36.1 µM
[2]
  IC50: 38.3 µM
[3]
  IC50: > 50 µM

## Cc1nc2ccc(Cl)cc2nc1Oc1ccc(C(=O)N[C@@H](CC(C)C)C(=O)O)cc1
[1]
  IC50: 15.1 µM
[2]
  IC50: 14.5 µM
[3]
  IC50: 16.4 µM
[5]
  Activity: 0.254 g
[6]
  inhibition in vivo at 10 mg/kg/day: 14.8%
[7]
  Activity: 23.25 g
[9]
  Activity: Non-Toxic

## CCCCCCCCCCCCNc1nc2ccccc2nc1Oc1ccc(C(=O)N[C@H](C(=O)OC)[C@H](C)CC)cc1
[1]
  IC50: 43.3 µM
[2]
  IC50: 30.8 µM
[3]
  IC50: 40.3 µM

## COC(=O)[C@H](C)NC(=O)c1ccc(Oc2nc3ccccc3nc2C)cc1
[1]
  IC50: 38.4 µM
[2]
  IC50: 45.5 µM
[3]
  IC50: 32.2 µM

## CCCCCCCCCCCCNc1nc2ccccc2nc1Oc1ccc(C(=O)N[C@@H](Cc2ccccc2)C(=O)OC)cc1
[1]
  IC50: 33.4 µM
[2]
  IC50: 30.5 µM
[3]
  IC50: 34.4 µM

## COC(=O)[C@H](CC(C)C)NC(=O)c1ccc(Oc2nc3ccccc3nc2NC(C)(C)C)cc1
[1]
  IC50: > 50 µM
[2]
  IC50: > 50 µM
[3]
  IC50: > 50 µM

## COC(=O)[C@H](Cc1ccccc1)NC(=O)c1ccc(Oc2nc3cc(Cl)ccc3nc2C)cc1
[1]
  IC50: 25.5 µM
[2]
  IC50: 27.5 µM
[3]
  IC50: 28.8 µM

## COC(=O)[C@H](C)NC(=O)c1ccc(Oc2nc3ccc(Cl)cc3nc2C)cc1
[1]
  IC50: 33.8 µM
[2]
  IC50: 26 µM
[3]
  IC50: 42.5 µM

## C[C@@H](Oc1ccc(Oc2cnc3ccc(Cl)cc3n2)cc1)C(=O)O [R(+)XK469]
[10]
  IC50: 70 µM

## COC(=O)[C@H](Cc1ccccc1)NC(=O)c1ccc(Oc2nc3ccccc3nc2NC(C)(C)C)cc1
[1]
  IC50: > 50 µM
[2]
  IC50: 10.3 µM
[3]
  IC50: > 50 µM

## CCCCCCCCCCCCNc1nc2ccccc2nc1Oc1ccc(C(=O)N[C@@H](C)C(=O)OC)cc1
[1]
  IC50: 33.8 µM
[2]
  IC50: 26.7 µM
[3]
  IC50: 28.5 µM

## Cc1nc2cc(Cl)ccc2nc1Oc1ccc(C(=O)N[C@@H](C)C(=O)O)cc1
[1]
  IC50: 19.4 µM
[2]
  IC50: 20.9 µM
[3]
  IC50: 30 µM

## CC(C)C[C@H](NC(=O)c1ccc(Oc2nc3ccccc3nc2NC(C)(C)C)cc1)C(=O)O
[1]
  IC50: 40.3 µM
[2]
  IC50: 42.3 µM
[3]
  IC50: 39.2 µM

## CCCCCCCCCCCCNc1nc2ccccc2nc1Oc1ccc(C(=O)N[C@H](C(=O)O)[C@H](C)CC)cc1
[1]
  IC50: 30.4 µM
[2]
  IC50: 21.5 µM
[3]
  IC50: 35.5 µM

## CC(C)(C)Nc1nc2ccccc2nc1Oc1ccc(C(=O)NCC(=O)O)cc1
[1]
  IC50: > 50 µM
[2]
  IC50: > 50 µM
[3]
  IC50: > 50 µM

## CC(C)(C)Nc1nc2ccccc2nc1Oc1ccc(C(=O)N[C@@H](Cc2ccccc2)C(=O)O)cc1
[1]
  IC50: 25.3 µM
[2]
  IC50: 15.2 µM
[3]
  IC50: 20.5 µM

## Cc1nc2ccccc2nc1Oc1ccc(C(=O)N[C@@H](CC(C)C)C(=O)O)cc1
[1]
  IC50: 14.7 µM
[2]
  IC50: 19.5 µM
[3]
  IC50: 17.3 µM
[5]
  Activity: 0.238 g
[6]
  inhibition in vivo at 10 mg/kg/day: 11%
[7]
  Activity: 22.46 g
[9]
  Activity: Non-Toxic

## C[C@H](NC(=O)c1ccc(Oc2nc3ccccc3nc2NC(C)(C)C)cc1)C(=O)O
[1]
  IC50: 29.4 µM
[2]
  IC50: 26.4 µM
[3]
  IC50: 23.4 µM

## Cc1nc2cc(Cl)ccc2nc1Oc1ccc(C(=O)N[C@@H](CC(C)C)C(=O)O)cc1
[1]
  IC50: 17.4 µM
[2]
  IC50: 21.3 µM
[3]
  IC50: 25 µM

## COc1cccc2c1C(=O)c1c(O)c3c(c(O)c1C2=O)C[C@@](O)(C(=O)CO)C[C@@H]3O[C@H]1C[C@H](N)[C@H](O)[C@H](C)O1 [DOXORUBICIN]
[2]
  IC50: 13.5 µM
[3]
  IC50: 11.5 µM
[5]
  Activity: 0.217 g
[6]
  inhibition in vivo at 10 mg/kg/day: 59.9%
[7]
  Activity: 23.32 g

## Cc1nc2ccc(Cl)cc2nc1Oc1ccc(C(=O)N[C@@H](Cc2ccccc2)C(=O)O)cc1
[1]
  IC50: 20.2 µM
[2]
  IC50: 21.5 µM
[3]
  IC50: 20.2 µM

## COC(=O)[C@H](C)NC(=O)c1ccc(Oc2nc3ccccc3nc2NC(C)(C)C)cc1
[1]
  IC50: 38.4 µM
[2]
  IC50: 42.2 µM
[3]
  IC50: 55.2 µM

## CC[C@@H](C)[C@H](NC(=O)c1ccc(Oc2nc3ccccc3nc2NC(C)(C)C)cc1)C(=O)O
[1]
  IC50: 11.3 µM
[2]
  IC50: 18.3 µM
[3]
  IC50: 13.4 µM
[5]
  Activity: 0.211 g
[6]
  inhibition in vivo at 10 mg/kg/day: 27.6%
[7]
  Activity: 21.84 g
[9]
  Activity: Non-Toxic

## COC(=O)[C@H](CC(C)C)NC(=O)c1ccc(Oc2nc3ccccc3nc2C)cc1
[1]
  IC50: 25.5 µM
[2]
  IC50: 22.6 µM
[3]
  IC50: 21.6 µM

## COC(=O)CNC(=O)c1ccc(Oc2nc3ccccc3nc2NC(C)(C)C)cc1
[1]
  IC50: > 50 µM
[2]
  IC50: > 50 µM
[3]
  IC50: > 50 µM

## CCCCCCCCCCCCNc1nc2ccccc2nc1Oc1ccc(C(=O)N[C@@H](C)C(=O)O)cc1
[1]
  IC50: 4.11 µM
[2]
  IC50: 3.28 µM
[3]
  IC50: 6.24 µM
[5]
  Activity: 0.23 g
[6]
  inhibition in vivo at 10 mg/kg/day: 42.5%
[7]
  Activity: 24.62 g
[11]
  inhibition: Dose-dependent effect

## COC(=O)[C@H](CC(C)C)NC(=O)c1ccc(Oc2nc3ccc(Cl)cc3nc2C)cc1
[1]
  IC50: 22.8 µM
[2]
  IC50: 32.6 µM
[3]
  IC50: 37.6 µM

## CC[C@@H](C)[C@H](NC(=O)c1ccc(Oc2nc3ccccc3nc2NC(C)(C)C)cc1)C(=O)OC
[1]
  IC50: 33.4 µM
[2]
  IC50: 38.7 µM
[3]
  IC50: 31.9 µM

## COC(=O)[C@H](CC(C)C)NC(=O)c1ccc(Oc2nc3cc(Cl)ccc3nc2C)cc1
[1]
  IC50: 19.1 µM
[2]
  IC50: 22 µM
[3]
  IC50: 18.6 µM

Reference: ChEMBL document CHEMBL3875151, “Design, synthesis, biological evaluation and molecular docking study on peptidomimetic analogues of XK469” (Eur J Med Chem, 2016)
